This data set deals with IMR-90 human lung fibroblasts. Nature of the data set: Mammalian cell viability, Cell Titer Glo. Format: cell-based. The following applies: 1 μg mL^−1 doxorubicin. The gist of the method:
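IMR-90 fibroblasts from ATCC, grown in EMEM with 10% FBS and Pen-Strep at 37 °C, 5% CO2, split 1:3 at confluence. Seeded 20,000 cells/well and left overnight to adhere. Then treated 24 h or 48 h with 50 μM test compound (0.5% DMSO), 0.5% DMSO, 10% DMSO or doxorubicin hydrochloride (given as 1 μg mL−1 and 1.7 μM). CellTiter-Glo ATP luminescence, no-cell background. Percent death versus 0.5% DMSO.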
A general note: ATP-based viability assays read luminescence as a measure of living cells.

Under “24 h”, `COc1cccc2c1C(=O)c1c(O)c3c(c(O)c1C2=O)C[C@@](O)(C(=O)CO)C[C@@H]3O[C@H]1C[C@H](N)[C@H](O)[C@H](C)O1` [doxorubicin] gave a cells dead of 50%. The “cell death (in words)” value (48 h) was “near complete cell death”.

For the origin of these results see paper PMC6457116 (ACS chemical biology, 2018).
